Key:
Mus musculus [1] = experiment: Toxicity in BALB/c nu/nu mouse xenografted with human DMS53 cells assessed as change in RBC count at 10 mg/kg, po administered for 3 times a week measured after 20 days; assay type: organism-based, DMS-53; parameters: dose 10 mg/kg, route oral; conditions: in vivo, 480 h
Mus musculus [2] = experiment: Toxicity in BALB/c nu/nu mouse xenografted with human DMS53 cells assessed as change in RBC count at 3 mg/kg, iv administered for 5 days a week measured after 21 days; assay type: organism-based, DMS-53; parameters: dose 3 mg/kg, route intravenous; conditions: in vivo, 504 h
Mus musculus [3] = experiment: Toxicity in BALB/c nu/nu mouse xenografted with human DMS53 cells assessed as change in RBC count at 6 mg/kg, iv administered for 5 days a week measured after 21 days; assay type: organism-based, DMS-53; parameters: dose 6 mg/kg, route intravenous; conditions: in vivo, 504 h
Mus musculus [4] = experiment: Toxicity in BALB/c nu/nu mouse xenografted with human DMS53 cells assessed as hepatocellular necrosis at 3 mg/kg, iv administered for 5 days a week measured after 21 days by hematoxylin and eosin staining method; assay type: organism-based, DMS-53; parameters: dose 3 mg/kg, route intravenous; conditions: in vivo, 504 h
Summary of the method: (§1)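 Nude mice with DMS-53 xenografts dosed by tail-vein iv injection in 30% propylene glycol/saline, starting at 100 mm3 tumour volume, 5 days/week for 21 days. Spleen, kidney, liver, heart, lungs and brain were stained with H&E, Perls' (Fe loading) and Gomori Trichrome (fibrosis) by standard methods, and an independent veterinary pathologist examined them.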

Mus musculus [5] = experiment: Toxicity in BALB/c nu/nu mouse xenografted with human DMS53 cells assessed as body weight change at 7.5 mg/kg, po administered for 3 times a week measured after 20 days; conditions: in vivo, 480 h
Mus musculus [6] = experiment: Toxicity in BALB/c nu/nu mouse xenografted with human DMS53 cells assessed as change in lungs histology at 3 mg/kg, iv administered for 5 days a week measured after 21 days by hematoxylin and eosin staining method; assay type: organism-based, DMS-53; parameters: dose 3 mg/kg, route intravenous; conditions: in vivo, 504 h
Summary of the method: (§2)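 DMS-53 xenografts in nude mice; dosing started at 100 mm3 tumor volume. Agents given iv via tail vein, 5 days/week for 21 days, vehicle 30% propylene glycol/saline, vehicle-treated controls. Mice sacrificed day 21. Body and organ weights and hematological indices recorded. Spleen, kidney, liver, heart, lungs and brain were stained with H&E, Perls' and Gomori Trichrome and read by an independent veterinary pathologist.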

Mus musculus [7] = experiment: Toxicity in BALB/c nu/nu mouse xenografted with human DMS53 cells assessed as change in hemoglobin level at 6 mg/kg, iv administered for 5 days a week measured after 21 days; assay type: organism-based, DMS-53; parameters: dose 6 mg/kg, route intravenous; conditions: in vivo, 504 h; summary of the method: as §2
Mus musculus [8] = experiment: Toxicity in BALB/c nu/nu mouse xenografted with human DMS53 cells assessed as change in lung weight at 10 mg/kg, po administered for 3 times a week measured after 20 days; assay type: organism-based, DMS-53; parameters: dose 10 mg/kg, route oral; conditions: in vivo, 480 h
Summary of the method: (§3)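 Nude mice bearing DMS-53 xenografts gavaged 3 times/week for 20 days, vehicle 30% propylene glycol/saline, vehicle controls, n = 6-11 mice/condition. Sacrifice on day 20. Organ weights and hematological indices recorded. Spleen, kidney, liver, heart, lungs and brain examined histologically, hearts stained with Gomori Trichrome for fibrosis.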

Mus musculus [9] = experiment: Cardiotoxicity in BALB/c nu/nu mouse xenografted with human DMS53 cells at 6 mg/kg, iv administered for 5 days a week measured after 21 days; assay type: toxicity, organism-based, DMS-53; parameters: dose 6 mg/kg, route intravenous; conditions: in vivo, 504 h
Summary of the method: (§4)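 DMS-53 xenograft nude mice given agents iv by tail vein 5 days/week in 30% propylene glycol/saline for 21 days. At sacrifice, heart sections were stained with Gomori Trichrome to detect fibrosis. Spleen, kidney, liver, heart, lungs and brain were also stained with H&E and Perls' and examined by an independent veterinary pathologist.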

Mus musculus [10] = experiment: Toxicity in BALB/c nu/nu mouse xenografted with human DMS53 cells assessed as change in lung weight at 7.5 mg/kg, po administered for 3 times a week measured after 20 days; assay type: organism-based, DMS-53; parameters: dose 7.5 mg/kg, route oral; conditions: in vivo, 480 h; summary of the method: as §3
Mus musculus [11] = experiment: Toxicity in BALB/c nu/nu mouse xenografted with human DMS53 cells assessed as change in hemoglobin level at 7.5 mg/kg, po administered for 3 times a week measured after 20 days; assay type: organism-based, DMS-53; parameters: dose 7.5 mg/kg, route oral; conditions: in vivo, 480 h; summary of the method: as §3
Mus musculus [12] = experiment: Toxicity in BALB/c nu/nu mouse xenografted with human DMS53 cells assessed as change in organ weight at 3 mg/kg, iv administered for 5 days a week measured after 21 days; assay type: organism-based, DMS-53; parameters: dose 3 mg/kg, route intravenous; conditions: in vivo, 504 h
Summary of the method: (§5)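 DMS-53 xenograft-bearing nude mice, treatment started at 100 mm3 tumour volume: iv tail-vein dosing in 30% propylene glycol/saline, 5 days/week for 21 days. Organs were weighed at sacrifice and compared with vehicle-control mice.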

Mus musculus [13] = experiment: Toxicity in BALB/c nu/nu mouse xenografted with human DMS53 cells assessed as change in heart weight at 7.5 mg/kg, po administered for 3 times a week measured after 20 days; assay type: organism-based, DMS-53; parameters: dose 7.5 mg/kg, route oral; conditions: in vivo, 480 h; summary of the method: as §3
Mus musculus [14] = experiment: Toxicity in BALB/c nu/nu mouse xenografted with human DMS53 cells assessed as change in brain histology at 6 mg/kg, iv administered for 5 days a week measured after 21 days by hematoxylin and eosin staining method; assay type: organism-based, DMS-53; parameters: dose 6 mg/kg, route intravenous; conditions: in vivo, 504 h; summary of the method: as §2
Mus musculus [15] = experiment: Cardiotoxicity in BALB/c nu/nu mouse xenografted with human DMS53 cells at 3 mg/kg, iv administered for 5 days a week measured after 21 days; assay type: toxicity, organism-based, DMS-53; parameters: dose 3 mg/kg, route intravenous; conditions: in vivo, 504 h; summary of the method: as §4
Mus musculus [16] = experiment: Toxicity in BALB/c nu/nu mouse xenografted with human DMS53 cells assessed as hepatocellular necrosis at 0.75 mg/kg, iv administered for 5 days a week measured after 21 days by hematoxylin and eosin staining method; assay type: organism-based, DMS-53; parameters: dose 0.75 mg/kg, route intravenous; conditions: in vivo, 504 h; summary of the method: as §1
Mus musculus [17] = experiment: Toxicity in BALB/c nu/nu mouse xenografted with human DMS53 cells assessed as hepatocellular necrosis at 6 mg/kg, iv administered for 5 days a week measured after 21 days by hematoxylin and eosin staining method; assay type: organism-based, DMS-53; parameters: dose 6 mg/kg, route intravenous; conditions: in vivo, 504 h; summary of the method: as §1
Mus musculus [18] = experiment: Toxicity in BALB/c nu/nu mouse xenografted with human DMS53 cells assessed as change in hematopoetic cells in splenic red pulp at 8 mg/kg, iv administered for 5 days a week measured after 21 days by hematoxylin and eosin staining method; assay type: organism-based, DMS-53; parameters: dose 8 mg/kg, route intravenous; conditions: in vivo, 504 h; summary of the method: as §2
Mus musculus [19] = experiment: Toxicity in BALB/c nu/nu mouse xenografted with human DMS53 cells assessed as cardiac fibrosis at 8 mg/kg, iv administered for 5 days a week measured after 21 days by […]; assay type: organism-based, Heart, DMS-53; parameters: dose 8 mg/kg, route intravenous; conditions: in vivo, 504 h; summary of the method: as §4
Mus musculus [20] = experiment: Toxicity in BALB/c nu/nu mouse xenografted with human DMS53 cells assessed as change in brain histology at 4 mg/kg, iv administered for 5 days a week measured after 21 days by hematoxylin and eosin staining method; assay type: organism-based, DMS-53; parameters: dose 4 mg/kg, route intravenous; conditions: in vivo, 504 h; summary of the method: as §2
Mus musculus [21] = experiment: Toxicity in BALB/c nu/nu mouse xenografted with human DMS53 cells assessed as change in organ weight at 8 mg/kg, iv administered for 5 days a week measured after 21 days; assay type: organism-based, DMS-53; parameters: dose 8 mg/kg, route intravenous; conditions: in vivo, 504 h; summary of the method: as §5
Mus musculus [22] = experiment: Toxicity in BALB/c nu/nu mouse xenografted with human DMS53 cells assessed as change in RBC count at 20 mg/kg, po administered for 3 times a week measured after 20 days; assay type: organism-based, DMS-53; parameters: dose 20 mg/kg, route oral; conditions: in vivo, 480 h
Mus musculus [23] = experiment: Toxicity in BALB/c nu/nu mouse xenografted with human DMS53 cells assessed as vacuolation at 4 mg/kg, iv administered for 5 days a week measured after 21 days by hematoxylin and eosin staining method; assay type: organism-based, DMS-53; parameters: dose 4 mg/kg, route intravenous; conditions: in vivo, 504 h; summary of the method: as §1
Mus musculus [24] = experiment: Toxicity in BALB/c nu/nu mouse xenografted with human DMS53 cells assessed as change in RBC count at 8 mg/kg, iv administered for 5 days a week measured after 21 days; assay type: organism-based, DMS-53; parameters: dose 8 mg/kg, route intravenous; conditions: in vivo, 504 h
Mus musculus [25] = experiment: Toxicity in BALB/c nu/nu mouse xenografted with human DMS53 cells assessed as hepatocellular fibrosis at 4 mg/kg, iv administered for 5 days a week measured after 21 days by hematoxylin and eosin staining method; assay type: organism-based, DMS-53; parameters: dose 4 mg/kg, route intravenous; conditions: in vivo, 504 h; summary of the method: as §1

CCN(C)C(=S)NN=C(c1ccccn1)c1ccccn1.Cl
Activity (Mus musculus [1]): Toxic | Activity (Mus musculus [2]): Non-toxic | Activity (Mus musculus [3]): Non-toxic | Activity (Mus musculus [4]): Non-toxic | Activity (Mus musculus [5]): Non-toxic | Activity (Mus musculus [6]): Non-toxic | Activity (Mus musculus [7]): Non-toxic | Activity (Mus musculus [8]): Toxic | Activity (Mus musculus [9]): Non-toxic | Activity (Mus musculus [10]): Non-toxic | Activity (Mus musculus [11]): Toxic | Activity (Mus musculus [12]): Toxic | Activity (Mus musculus [13]): Non-toxic | Activity (Mus musculus [14]): Non-toxic | Activity (Mus musculus [15]): Non-toxic | Activity (Mus musculus [16]): Non-toxic | Activity (Mus musculus [17]): Non-toxic

CN(C(=S)NN=C(c1ccccn1)c1ccccn1)C1CCCCC1.Cl
Activity (Mus musculus [18]): Non-toxic | Activity (Mus musculus [19]): Non-toxic | Activity (Mus musculus [20]): Non-toxic | Activity (Mus musculus [21]): Toxic | Activity (Mus musculus [22]): Non-toxic | Activity (Mus musculus [23]): Non-toxic | Activity (Mus musculus [24]): Toxic | Activity (Mus musculus [25]): Non-toxic

Source: ChEMBL document CHEMBL2203173 (J Med Chem, 2012)
